ChEMBL document CHEMBL1141669, “Nitrile analogs of meperidine as high affinity and selective sigma-1 receptor ligands” (Eur J Med Chem, 2008)

Columns and labels:
[1] = molecular target: Sigma non-opioid intracellular receptor 1 (Rattus norvegicus, UniProt Q9R0C9); test: Displacement of [3H](+)-pentazocine from sigma 1 opioid receptor in rat brain cerebellum; format: tissue-based
In short: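 σ1 radioligand binding with 5 nM [3H](+)-pentazocine in 50 mM Tris–HCl, pH 8.0. Nonspecific binding defined with 10 µM haloperidol. Test ligand at twelve concentrations, 120 min at 25 °C.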

[2] = molecular target: Kappa-type opioid receptor (Homo sapiens, UniProt P41145); test: Binding affinity to kappa opioid receptor
Kappa-type opioid receptor, sequence (P41145 whole entry): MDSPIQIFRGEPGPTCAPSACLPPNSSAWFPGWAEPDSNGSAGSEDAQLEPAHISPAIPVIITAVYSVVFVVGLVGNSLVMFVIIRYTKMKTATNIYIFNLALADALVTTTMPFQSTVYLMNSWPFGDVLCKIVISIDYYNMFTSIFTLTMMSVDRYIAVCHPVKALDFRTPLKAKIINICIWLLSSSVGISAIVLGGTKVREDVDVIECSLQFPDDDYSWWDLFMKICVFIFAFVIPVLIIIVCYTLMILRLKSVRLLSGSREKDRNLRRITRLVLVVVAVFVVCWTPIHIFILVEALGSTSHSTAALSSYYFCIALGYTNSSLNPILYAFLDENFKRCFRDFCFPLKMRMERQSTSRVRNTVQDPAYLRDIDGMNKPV

Mu-type opioid receptor = Mu-type opioid receptor (Homo sapiens, UniProt P35372); test: Binding affinity to mu opioid receptor
Mu-type opioid receptor, sequence (P35372 whole entry): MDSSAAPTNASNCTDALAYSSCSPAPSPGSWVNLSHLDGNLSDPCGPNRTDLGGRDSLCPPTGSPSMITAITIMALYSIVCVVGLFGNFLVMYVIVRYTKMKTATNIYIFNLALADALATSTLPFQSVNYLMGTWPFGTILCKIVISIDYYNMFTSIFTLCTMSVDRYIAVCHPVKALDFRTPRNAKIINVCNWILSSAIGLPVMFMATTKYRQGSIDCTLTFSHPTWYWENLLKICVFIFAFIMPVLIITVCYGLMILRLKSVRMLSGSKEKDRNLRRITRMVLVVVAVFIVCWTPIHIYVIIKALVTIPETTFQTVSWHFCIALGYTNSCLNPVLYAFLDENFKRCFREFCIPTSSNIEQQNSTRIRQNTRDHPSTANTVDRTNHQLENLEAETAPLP

[3] = molecular target: Delta-type opioid receptor (Homo sapiens, UniProt P41143); test: Binding affinity to delta opioid receptor
Delta-type opioid receptor, sequence (P41143 whole entry): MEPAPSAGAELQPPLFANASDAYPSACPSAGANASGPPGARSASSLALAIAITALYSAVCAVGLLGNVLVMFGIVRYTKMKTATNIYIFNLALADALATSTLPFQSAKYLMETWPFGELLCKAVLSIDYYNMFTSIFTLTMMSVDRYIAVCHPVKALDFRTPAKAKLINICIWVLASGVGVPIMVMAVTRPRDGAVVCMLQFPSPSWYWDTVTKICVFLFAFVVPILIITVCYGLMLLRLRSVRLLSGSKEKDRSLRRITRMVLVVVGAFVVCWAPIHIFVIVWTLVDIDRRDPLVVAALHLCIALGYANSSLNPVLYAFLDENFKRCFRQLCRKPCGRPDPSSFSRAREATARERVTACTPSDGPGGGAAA

Rattus norvegicus = species on record: Rattus norvegicus; test: Selectivity ratio of Ki for rat sigma 2 opioid receptor to Ki for rat sigma 1 opioid receptor
[4] = Displacement of [3H]ditolylguanidine from sigma 2 opioid receptor in rat brain cerebellum; format: tissue-based
In short: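 σ2 sites labeled with 3 nM [3H]di-o-tolylguanidine, with 300 nM (+)-pentazocine present to mask σ1, in 50 mM Tris–HCl, pH 8.0. Nonspecific binding taken with 10 µM haloperidol. Twelve test-ligand concentrations, incubated 120 min at 25 °C.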

Sigma non-opioid intracellular receptor 1, sequence (Q9R0C9 whole entry): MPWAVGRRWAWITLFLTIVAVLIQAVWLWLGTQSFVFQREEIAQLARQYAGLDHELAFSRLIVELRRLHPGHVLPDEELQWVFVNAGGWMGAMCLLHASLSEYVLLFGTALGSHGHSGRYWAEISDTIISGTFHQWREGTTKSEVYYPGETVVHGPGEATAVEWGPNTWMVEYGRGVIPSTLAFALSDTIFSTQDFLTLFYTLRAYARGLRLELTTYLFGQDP

For `C=CCN1CCC(C#N)(c2ccccc2)CC1`, the Ki [1] was 0.0022 µM, the Ki [2] was over 10 µM and the Ki (Mu-type opioid receptor) was over 10 µM. The Ki [3] was over 10 µM, the Ratio Ki (Rattus norvegicus) was 300 and the Ki [4] was 0.662 µM.
In the case of `C=C(C)CN1CCC(C#N)(c2ccccc2)CC1`, the Ki [1] is reported as 0.0037 µM, the Ki [2] is reported as over 10 µM and the Ki (Mu-type opioid receptor) is reported as over 10 µM. For the same molecule, the Ki [3] was 5 µM, the Ratio Ki (Rattus norvegicus) was 130 and the Ki [4] was 0.482 µM.
Work on `CN1CCC(C#N)(c2ccccc2)CC1` yielded a Ki [1] of 0.113 µM, a Ki [2] of over 10 µM and a Ki (Mu-type opioid receptor) of over 10 µM. For the same molecule, the Ki [3] was over 10 µM, the Ratio Ki (Rattus norvegicus) was 19 and the Ki [4] was 2.14 µM.
In the case of `N#CC1(c2ccccc2)CCN(Cc2ccccc2)CC1`, the Ki [1] is reported as 0.00041 µM, the Ki [2] is reported as over 10 µM and the Ki (Mu-type opioid receptor) is reported as 5.9 µM. The Ki [3] was over 10 µM, the Ratio Ki (Rattus norvegicus) was 1600 and the Ki [4] was 0.657 µM.
Molecule `N#CC1(c2ccccc2)CCN(CCc2ccccc2)CC1` has a Ki [1] of 0.0033 µM, a Ratio Ki (Rattus norvegicus) of 36 and a Ki [4] of 0.118 µM.
`CCCN1CCC(C#N)(c2ccccc2)CC1` gave a Ki [1] of 0.0017 µM, a Ratio Ki (Rattus norvegicus) of 84 and a Ki [4] of 0.143 µM.
For `CC(C)CN1CCC(C#N)(c2ccccc2)CC1`, the Ki [1] was 0.00035 µM, the Ratio Ki (Rattus norvegicus) was 180 and the Ki [4] was 0.063 µM.
`c1ccc(CCN2CCN(c3ccccn3)CC2)cc1` gave a Ki [1] of 0.322 µM, a Ratio Ki (Rattus norvegicus) of 0.53 and a Ki [4] of 0.17 µM.
`c1ccc(CCN2CCCCC2)cc1` [1-PHENETHYLPIPERIDINE] gave a Ki [1] of 0.03 µM, a Ratio Ki (Rattus norvegicus) of 5 and a Ki [4] of 0.138 µM.
Molecule `N#CC1(c2ccccc2)CCN(CCCCc2ccccc2)CC1` has a Ki [1] of 0.049 µM, a Ki [2] of over 10 µM and a Ki (Mu-type opioid receptor) of 9.8 µM. The Ki [3] was over 10 µM, the Ratio Ki (Rattus norvegicus) was 27 and the Ki [4] was 1.31 µM.
In the case of `N#CC1(c2ccccc2)CCN(CCCc2ccccc2)CC1`, the Ki [1] is reported as 0.00038 µM, the Ratio Ki (Rattus norvegicus) is reported as 120 and the Ki [4] is reported as 0.046 µM.
